Measurements as given in article PMC9398179 (Molecular Cancer Therapeutics, 2021).
Several values for one entry are separate records, joined by “and”; a condition that tells them apart may be missing. Identical values can stand only once. One block for each compound: values may come before it.

Experiments:
[1] = Mouse pharmacokinetics at steady state; type: in vivo, DBA/1 mice; conditions: female, DBA/1, mouse, plasma, po, 3 mg/kg
[2] = system: CSF1R signaling (phospho-ERK) in monocytes in human whole blood; assay: Whole blood phospho-ERK flow cytometry assay; type: cell-based; conditions: Monocyte, read-out: adjusted free IC50
Procedure, shortened: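 Whole blood from a healthy donor (K2EDTA) incubated with test compound in 100 µL aliquots for 4 h at 37°C, then stimulated with CSF1 10 ng/mL for 5 min. RBCs lysed and cells fixed, permeabilized on ice, and stained with anti-CD14-PE and anti-phospho-ERK1/2. Median phospho-ERK fluorescence measured in CD14⁺ cells, from 50,000 events in the WBC gate.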

CD68+ macrophages = CD68+ macrophages in rat tissues; type: in vivo, Sprague-Dawley rats; conditions: 15 mg/kg/day orally, 14 days
Procedure, shortened: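 Male Sprague-Dawley rats dosed orally for 14 days with 0.4% HPMC vehicle or test compound 15 mg/kg daily (5 per group). FFPE organ tissues stained for CD68 with DAPI counterstain. Five nonoverlapping fields imaged at 20× per tissue. Total cell counts and CD68⁺ cell density (cells/mm²) determined.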

[3] = system: CSF1-stimulated cFOS expression in mouse spleens; assay: Mouse PK/PD model, six daily oral doses; type: in vivo
[4] = system: PC3 prostate cancer peritibial implant xenograft; assay: PC3 peritibial implant bone invasion xenograft model; type: in vivo, nude mice; conditions: 10 mg/kg once or twice daily, oral
Procedure, shortened: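 Male athymic nude mice acclimated 7 days, then implanted with 1×10^6 PC3 cells in serum-free MEM between tibia and fibula of the right leg. Randomized by body weight. Oral dosing began 6 h post-implant, days 1–32: 0.4% HPMC vehicle or test compound 10 mg/kg once or twice daily, n = 20 per group. Tumor burden = (length × width²)/2 from calipers, measured 2–3 times weekly.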

[5] = Crossover pharmacokinetic study in dogs; type: in vivo, Beagle dogs
Procedure, shortened: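 Crossover design in 3 fasted male Beagle dogs. Single IV dose of 1 mg/kg in 20% Captisol / 25 mmol/L pH 2 phosphate buffer, or oral 3, 10 or 30 mg/kg in 0.4% HPMC. Plasma sampled at 0, 0.083 (IV only), 0.25, 0.5, 1, 2, 4, 6, 8, 12 and 24 h. Quantified by LC/MS.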

MC38 colorectal cancer = assay: MC38 syngeneic colorectal cancer model; type: in vivo, C57BL/6 mice
Procedure, shortened: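 Female C57BL/6 mice implanted s.c. in the lower right flank with 1×10^6 MC38 cells in PBS. Randomized at mean tumor 104 mm³ and dosed days 12–39: test compound 10 mg/kg oral daily (0.4% HPMC vehicle) plus isotype or anti-PD1 10 mg/kg i.p. twice weekly, n = 15. Five per group taken day 32, 2 h post-dose; fresh tumors analysed by flow cytometry (macrophages CD45/CD11b/F4/80).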

[6] = Crossover pharmacokinetic study in rats; type: in vivo, Sprague-Dawley rats
Procedure, shortened: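 Crossover design in 3 fasted male Sprague-Dawley rats. Single IV dose of 1 mg/kg in 20% Captisol / 25 mmol/L pH 2 phosphate buffer, or oral 10 mg/kg in 0.4% HPMC. Plasma sampled at 0, 0.083 (IV only), 0.25, 0.5, 1, 2, 4, 6, 8, 12 and 24 h and analysed by LC/MS.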

hERG channel = hERG channel (Homo sapiens, UniProt Q12809); assay: Predictor hERG fluorescence polarization binding assay
hERG channel, sequence (Q12809 whole entry): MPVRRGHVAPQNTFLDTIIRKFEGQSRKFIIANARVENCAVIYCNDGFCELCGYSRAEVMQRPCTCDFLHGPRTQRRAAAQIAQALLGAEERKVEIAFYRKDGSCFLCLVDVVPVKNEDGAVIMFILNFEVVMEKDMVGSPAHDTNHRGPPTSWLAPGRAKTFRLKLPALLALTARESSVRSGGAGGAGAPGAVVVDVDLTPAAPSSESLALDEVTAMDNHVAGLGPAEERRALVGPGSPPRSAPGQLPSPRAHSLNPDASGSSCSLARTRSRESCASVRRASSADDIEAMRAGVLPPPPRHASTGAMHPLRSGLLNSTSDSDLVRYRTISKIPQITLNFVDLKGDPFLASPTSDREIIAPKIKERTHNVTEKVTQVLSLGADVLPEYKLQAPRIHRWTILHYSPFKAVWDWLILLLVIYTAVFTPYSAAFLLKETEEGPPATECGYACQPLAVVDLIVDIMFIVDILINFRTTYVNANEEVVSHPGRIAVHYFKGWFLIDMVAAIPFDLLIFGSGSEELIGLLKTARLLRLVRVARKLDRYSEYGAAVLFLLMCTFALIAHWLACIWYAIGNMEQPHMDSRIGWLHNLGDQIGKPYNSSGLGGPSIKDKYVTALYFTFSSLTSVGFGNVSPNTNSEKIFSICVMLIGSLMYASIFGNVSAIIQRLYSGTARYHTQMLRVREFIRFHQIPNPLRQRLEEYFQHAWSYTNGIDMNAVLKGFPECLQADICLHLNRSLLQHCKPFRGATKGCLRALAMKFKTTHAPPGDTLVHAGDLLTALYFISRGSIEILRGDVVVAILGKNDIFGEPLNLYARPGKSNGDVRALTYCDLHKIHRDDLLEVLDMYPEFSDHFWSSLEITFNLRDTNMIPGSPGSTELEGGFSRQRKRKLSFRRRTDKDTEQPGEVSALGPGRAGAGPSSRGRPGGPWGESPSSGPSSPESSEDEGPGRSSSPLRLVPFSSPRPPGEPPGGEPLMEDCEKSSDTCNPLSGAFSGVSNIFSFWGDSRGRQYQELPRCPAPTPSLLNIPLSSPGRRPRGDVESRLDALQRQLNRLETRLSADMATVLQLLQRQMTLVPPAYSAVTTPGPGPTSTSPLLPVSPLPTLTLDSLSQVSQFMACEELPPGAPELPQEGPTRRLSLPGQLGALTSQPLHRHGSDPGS

[7] = Plasma protein binding, human plasma; type: in vitro ADME
[8] = system: tenosynovial giant cell tumor (TGCT); assay: Phase I/II study DCC-3014-01-001; type: in vivo, human
[9] = Mouse pharmacokinetics after a single oral dose; type: in vivo, DBA/1 mice; conditions: 3.75 mg/kg single oral dose
MDR1 drug transporter = MDR1 drug transporter (Homo sapiens, UniProt P08183); assay: MDR1 transporter inhibition; type: in vitro ADME
MDR1 drug transporter, sequence (P08183 whole entry, canonical isoform): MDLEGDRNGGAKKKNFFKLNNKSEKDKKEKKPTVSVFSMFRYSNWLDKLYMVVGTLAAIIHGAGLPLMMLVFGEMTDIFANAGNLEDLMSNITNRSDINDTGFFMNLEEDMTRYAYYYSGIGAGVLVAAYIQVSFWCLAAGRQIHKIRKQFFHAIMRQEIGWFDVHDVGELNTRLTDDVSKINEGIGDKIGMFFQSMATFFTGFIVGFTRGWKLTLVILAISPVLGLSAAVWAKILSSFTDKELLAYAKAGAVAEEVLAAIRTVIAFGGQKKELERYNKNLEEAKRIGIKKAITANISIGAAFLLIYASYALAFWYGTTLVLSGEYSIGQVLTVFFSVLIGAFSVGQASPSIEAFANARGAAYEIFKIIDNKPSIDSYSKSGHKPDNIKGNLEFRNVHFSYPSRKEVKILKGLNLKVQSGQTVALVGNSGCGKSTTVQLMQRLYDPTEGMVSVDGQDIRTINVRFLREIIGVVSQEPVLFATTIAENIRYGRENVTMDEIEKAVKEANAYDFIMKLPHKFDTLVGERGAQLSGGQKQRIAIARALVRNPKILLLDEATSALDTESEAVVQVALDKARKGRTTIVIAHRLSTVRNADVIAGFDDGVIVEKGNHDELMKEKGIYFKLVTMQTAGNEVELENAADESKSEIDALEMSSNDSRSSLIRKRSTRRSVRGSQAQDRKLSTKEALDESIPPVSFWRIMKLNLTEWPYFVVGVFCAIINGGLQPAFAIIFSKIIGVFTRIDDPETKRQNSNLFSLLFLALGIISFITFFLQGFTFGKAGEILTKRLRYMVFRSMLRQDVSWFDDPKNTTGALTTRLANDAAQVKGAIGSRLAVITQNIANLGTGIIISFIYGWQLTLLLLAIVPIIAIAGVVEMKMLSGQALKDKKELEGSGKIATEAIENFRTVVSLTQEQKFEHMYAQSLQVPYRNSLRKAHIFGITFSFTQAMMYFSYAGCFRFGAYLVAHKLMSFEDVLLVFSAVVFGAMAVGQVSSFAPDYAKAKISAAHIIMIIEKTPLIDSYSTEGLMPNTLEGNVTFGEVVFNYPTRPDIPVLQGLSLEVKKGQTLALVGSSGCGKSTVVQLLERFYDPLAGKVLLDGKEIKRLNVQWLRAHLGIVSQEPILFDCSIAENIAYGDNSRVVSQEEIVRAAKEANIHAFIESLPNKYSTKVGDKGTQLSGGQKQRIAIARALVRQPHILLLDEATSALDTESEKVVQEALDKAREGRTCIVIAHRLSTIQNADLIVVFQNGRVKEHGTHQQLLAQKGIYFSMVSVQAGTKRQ

[10] = system: cytochrome P450 (CYP) isoforms (all isoforms studied); assay: Cytochrome P450 inhibition, all isoforms studied; type: in vitro ADME
[11] = system: cytochrome P450 (CYP) isoforms; assay: Cytochrome P450 inhibition, all isoforms studied; type: in vitro ADME
[12] = system: human osteoclast precursors; assay: Osteoclast differentiation assay; type: cell-based; conditions: 240 h, read-out: IC50, osteoclast differentiation
Procedure, shortened: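 Human osteoclast precursors thawed into complete medium with 66 ng/mL RANKL and 33 ng/mL human CSF1. Plated at 2,500 cells/well onto serially diluted test compound in triplicate (0.1% DMSO final). Cultured 10 days at 37°C. Differentiation read as tartrate-resistant acid phosphatase activity in supernatant, absorbance at 550 nm.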

[13] = Plasma protein binding, mouse plasma; type: in vitro ADME
TGCT patients = conditions: across all trials of pexidartinib in TGCT; cited from earlier work
M-NFS-60 cells = assay: M-NFS-60 cell proliferation assay; type: cell-based, mouse; conditions: 1,000 ng/mL versus 10 ng/mL CSF1
[14] = male, beagle, dog, plasma, intravenous, 1 mg/kg
[15] = male, Sprague-Dawley, rat, plasma, intravenous, 1 mg/kg
[16] = 3 TGCT patients, cycle 2 day 1, trough and 4 hours after dose

AUC(0-t) [1]: 49300 ng·h/mL
IC50 [2]: ~0.014 µM
EC50 ([3]; Mus musculus, po, read-out: free EC50): 0.012 µg/mL and 28 nM
oral bioavailability ([5]; dogs, simple vehicle): ~ 30 % F
Vd [5, 14]: 1.33 L/kg
clearance [5, 14]: 2.5 mL/min/kg
half-life [5, 14]: 6.8 h
Vd [6, 15]: 0.69 L/kg
clearance [6, 15]: 0.5 mL/min/kg
half-life [6, 15]: 14.2 h
oral bioavailability ([6]; rats, 10 mg/kg oral versus 1 mg/kg IV): 76 % F
bound to proteins in plasma ([7]; human plasma, in vitro ultracentrifugation assay): approximately 96.5%
average plasma concentration [8, 16]: approximately 500 ng/mL
average plasma concentration (total drug) [8, 16]: ~ 1,200 nmol/L
AUC0–24 [9]: 28,987 ng*hour/mL
IC50 (MDR1 drug transporter): 4.35 µM
IC50 [10]: > 75 µM
IC50 [12]: 0.0093 µM
bound in plasma [13]: approximately 97.2%
Compound: Cc1nc(-c2cnc(NC(C)C)n(C)c2=O)ccc1Oc1ccnc(-c2cnn(C)c2)c1 [Vimseltinib, vimseltinib]
decrease in liver CD68+ macrophages (CD68+ macrophages; P < 0.0001): 68%
decrease in colon CD68+ macrophages (CD68+ macrophages; P = 0.17): 47%
inhibition of cFOS expression ([3]; 3 mg/kg, six daily doses, at 24 and 48 hours): approximately 50%
inhibition of cFOS expression ([3]; 3 mg/kg, six daily doses, for 12 hours): ≥ 90%
EC80 ([3]; all animals in the steady-state study): 1,700 ng/mL
inhibition of cFOS expression ([3]; six daily oral doses of 1, 3, and 10 mg/kg): significantly inhibited cFOS expression
primary tumor growth [4]: not affected
bone degradation (CT score 0–4) ([4]; to day 32, n = 20/cohort): statistically significant protection from bone degradation
reduction of TAMs in the primary tumor (MC38 colorectal cancer; after 3 weeks of dosing, flow cytometry): > 6 fold
tumor growth inhibition (%TGI) (MC38 colorectal cancer; day 32, vimseltinib 10 mg/kg orally every day, anti-PD1 10 mg/kg i.p. twice a week): 52%
EC50 (hERG channel): > 25 µM
EC20, hERG binding (hERG channel; in vitro binding assay): 19.4 µM
plasma CSF1 and IL34 levels ([8]; 3 patients with TGCT, cycle 2 day 1, 30 mg once a day for 5 days then 30 mg twice weekly): increases in CSF1 and IL34 levels
change in tumor size (RECIST v1.1, MRI) ([8]; patient 2, right hip TGCT, after two cycles): −25%
time-dependent or metabolism-dependent inhibition of any CYP isoform [11]: no time-dependent or metabolism-dependent inhibition of any CYP isoform

plasma protein binding ([7]; method and source not stated): > 99 % bound
Compound: FC(F)(F)c1ccc(CNc2ccc(Cc3c[nH]c4ncc(Cl)cc34)cn2)cn1 [Pexidartinib, pexidartinib]
serious hepatic adverse events assessed as probably drug-related (TGCT patients): five
loss of potency at high CSF1 ligand concentration (M-NFS-60 cells): 3.8 fold
